# High-throughput results (PubChem BioAssay)
# Compounds with a hit are over-represented: about 1.4% of the library has one in this group of screens.
# Arr AP2 block = human beta-arrestin and AP2 interaction inhibition. FITC-arrestin peptide / GST-AP2 beads, flow cytometry; AP2 beta2 appendage carries R879A mutation. inhibition, % at 10 µM. 340,000 compounds, 0.31% hits. AID 504490;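 active means inhibition above a set limit, near 3 SD of compounds lacking own fluorescence, cut at about 54% in these data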;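 further: plate controls were DMSO wells for no effect and 5 µM unlabelled arrestin peptide for full effect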
#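 System: GST-tagged AP2 beta2-adaptin appendage (R879A) on 4 µm glutathione beads / Reagent: FITC-arrestin peptide, 50 nM / Detection: HyperCyt-sampled flow cytometry, FL1 channel, ex 488/em 535 nm / Timing: 12 min plus 1 h, RT / Buffer or medium: PBS plus Tween 20 (0.05%) and BSA (0.1%)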
# DAGLB inh = diacylglycerol lipase beta (human) inhibition. Q8NCG7. HEK293T DAGLB membrane lysate, EnzChek fluorogenic substrate. inhibition, % at 5.17 µM. 340,000 compounds, 0.059% hits; in the data active means inhibition above about 34%;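 further: 0% = enzyme with vehicle and 100% = wells lacking enzyme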
# OPRM1-OPRD1 ag = agonists of human mu-delta opioid receptor heterodimerization; cells, OPRM1-OPRD1 heterodimerization, luminescence; activation, % at 9.3 µM; 340,000 compounds, 0.3% hits; AID 504326; in the data active means activation above about 18%;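 further: 0% = vehicle-treated cells and 100% = reference agonist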
# MOR-DOR inv ag = mu-delta opioid heterodimer inverse agonism; inhibition, % at 9.3 µM; AID 504357; 340,000 compounds, 0.21% hits; cell-based MOR-DOR heterodimer luminescence; in the data active means inhibition above about 22%, passing the limit was not always enough;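 further: 0% = cells with DMSO and 100% = wells without cells with DMSO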
# HTR5A ag ctr = counter-screen for OPRM1-OPRD1 agonists: human HTR5A agonism. P47898. HTR5A agonist assay, luminescence, cell-based. activation, % at 9.3 µM. 340,000 compounds, 0.61% hits. AID 504692; in the data active means activation mostly above about 9.5%, no sharp cut-off; inactive means mostly below about 7.6%;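 further: 0% = cells with vehicle only and 100% = reference agonist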
# HTR5A inv ag = HTR5A inverse agonism, opioid heterodimer counter-screen; P47898; HTR5A cell line, luminescence; inhibition, % at 9.3 µM; 340,000 compounds, 0.083% hits; AID 504634; in the data active means inhibition mostly above about 23%, no sharp cut-off; inactive means mostly below about 18%;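 further: 0% = cells with DMSO and 100% = no-cell wells with DMSO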
# Arr-AP2 CP1 = blocks beta-arrestin peptide binding to human AP2. shares compounds with Arr AP2 block. GST-AP2 beads, FITC arrestin peptide binding, flow cytometry; GST-fused beta2-adaptin appendage, R879A mutant. inhibition, % at 10 µM. 1,300 compounds, 2% hits;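 active means inhibition above a set limit, roughly 3 SD of non-fluorescent compound noise, cut at about 38% in these data; inactive means inhibition at or below that limit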;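 further: loss of bead fluorescence from 50 nM FITC arrestin peptide bound to appendage; 0% = negative control wells and 100% = excess unlabelled arrestin peptide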
# Target sequence (P63010 whole entry, looked up, the tested form may be a part, one chain of several): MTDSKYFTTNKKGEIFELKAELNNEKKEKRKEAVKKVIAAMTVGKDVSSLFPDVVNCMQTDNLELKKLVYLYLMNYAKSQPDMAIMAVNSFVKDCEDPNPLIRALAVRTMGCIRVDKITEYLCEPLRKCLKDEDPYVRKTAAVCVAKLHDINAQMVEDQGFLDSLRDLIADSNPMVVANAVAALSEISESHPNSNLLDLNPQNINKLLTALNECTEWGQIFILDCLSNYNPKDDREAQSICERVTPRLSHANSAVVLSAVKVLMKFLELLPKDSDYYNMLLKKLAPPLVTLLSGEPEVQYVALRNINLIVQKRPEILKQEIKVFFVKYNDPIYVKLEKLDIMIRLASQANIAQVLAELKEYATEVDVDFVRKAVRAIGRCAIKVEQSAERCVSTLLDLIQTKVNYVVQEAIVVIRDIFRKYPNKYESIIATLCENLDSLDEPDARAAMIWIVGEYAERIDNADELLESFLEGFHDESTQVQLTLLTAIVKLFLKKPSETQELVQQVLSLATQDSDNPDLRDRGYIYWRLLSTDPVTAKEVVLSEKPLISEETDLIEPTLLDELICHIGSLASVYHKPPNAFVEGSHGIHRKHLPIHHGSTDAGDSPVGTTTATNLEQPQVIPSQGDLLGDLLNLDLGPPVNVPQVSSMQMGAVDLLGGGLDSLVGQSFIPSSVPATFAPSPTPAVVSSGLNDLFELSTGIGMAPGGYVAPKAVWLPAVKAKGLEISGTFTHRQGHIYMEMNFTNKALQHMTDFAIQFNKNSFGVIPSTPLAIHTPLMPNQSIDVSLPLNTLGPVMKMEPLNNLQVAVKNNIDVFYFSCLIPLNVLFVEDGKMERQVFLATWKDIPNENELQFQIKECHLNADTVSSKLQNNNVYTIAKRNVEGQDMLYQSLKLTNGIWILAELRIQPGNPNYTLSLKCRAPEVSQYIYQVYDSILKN
# GST-FITC bead = disrupts GST binding to glutathione beads, arrestin-AP2 artifact. 1,300 compounds, 2% hits. shares compounds with Arr AP2 block. AID 588338. GST-fluorescein binding to GSH beads, fluorescence, counter-screen. inhibition, % at 10 µM;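 active means inhibition above 50%, about 3 SD of the inhibition seen with non-fluorescent compounds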;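 further: fluorescein maleimide labelled GST captured on 4 micron glutathione beads; higher means more loss of bead fluorescence from quenching or blocked binding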
# The depositor's hits bear a star; x = not tested or not shown.
SMILES,Arr AP2 block,DAGLB inh,OPRM1-OPRD1 ag,MOR-DOR inv ag,HTR5A ag ctr,HTR5A inv ag,Arr-AP2 CP1,GST-FITC bead
Cc1ccc(S(=O)(=O)c2c(C)cc(C)nc2N2CCCCC2)cc1,69.7*,-1.6,5.3,-24.6,-0.3,0.8,0.0,-1.7
COc1cccc(OC)c1C(=O)Nc1cc(C)nn1-c1nc2ccccc2[nH]1,36.3,-7.5,-2.5,12.7,-1.5,-13.2,0.6,5.4
Cc1csc(NC(=O)c2ccc(Cn3nc(C)c(Br)c3C)o2)n1,57.8*,-0.6,1.1,-6.4,4.5,-10.8,-15.1,3.3
CC(C)(C)OC(=O)NCc1ccc(CNC(=O)c2[nH]cnc2C(=O)Nc2ccccc2F)cc1,x,-1.6,x,x,x,x,x,x
Cc1cc(NC(=O)COC(=O)CCS(=O)(=O)c2ccc(C)c(C)c2)no1,7.1,1.6,-2.0,12.9,2.0,-5.6,x,x
COc1ccc(S(=O)(=O)N2CCOCC2)cc1NC(=O)c1ccc(=O)[nH]c1,-2.8,0.1,-1.9,12.2,-1.2,13.3,-8.1,-0.9
C[C@@H]1CCCCO[C@@H](CN(C)S(=O)(=O)c2cn(C)cn2)[C@@H](C)CN([C@H](C)CO)C(=O)c2cc(N(C)C)ccc2O1,x,-1.9,x,x,x,x,x,x
CC(=O)Nc1ccc(S(=O)(=O)N(CC(=O)NCC2CCCO2)Cc2ccccc2Cl)cc1 (stereo unspecified),x,0.0,x,x,x,x,x,x
CCn1c(=O)n(CC)c2cc(N3CCCC3)c(NC(=O)c3cc(Cl)ccc3OC)cc21,54.3*,2.0,-0.8,4.0,-2.1,-4.6,-0.8,3.2
CCn1c(=O)n(CC)c2cc(N3CCCC3)c(NC(=O)c3ccc(OC)c(Br)c3)cc21,32.8,-1.4,-1.5,7.4,4.2,-10.4,3.0,2.6
Cc1ccc(C)c(C(=O)OCC(=O)Nc2cccc(S(=O)(=O)N3CCCCC3)c2)c1,-0.9,-8.6,2.0,-10.6,4.2,-15.4,x,x
COc1ccc(-n2c(N)c(C(=O)NCc3ccco3)sc2=S)cc1,-0.5,-1.0,-2.7,15.7,5.3,-22.6,x,x
COc1ccc(CN2C(=O)C(CC(=O)NCC3CCCCC3)CC(C(=O)N(C(C)C)C(C)C)=C2C)cc1 (stereo unspecified),x,-1.1,x,x,x,x,x,x
Cc1ccc(C(=O)Nc2ccccc2C(=O)N2CCCC(C)C2)cc1 (stereo unspecified),56.1*,-4.3,1.2,-8.1,-2.9,-6.8,-1.1,1.1
C/C(=N\NC(=O)c1cc(-c2ccncc2)nc2ccccc12)c1ccc(N2CCOCC2)cc1,111.0*,-2.4,-1.1,8.0,-0.3,8.1,-12.6,0.1
Cn1c(C(=O)NC2CCCCC2)cc2c(=O)n3ccccc3nc21,59.6*,-1.1,-1.5,7.8,-6.0,-12.6,-1.6,-4.7
C[C@@H]1CN([C@H](C)CO)C(=O)CCCn2cc(nn2)CO[C@H]1CN(C)C(=O)C1CC1,x,-0.2,x,x,x,x,x,x
COC(=O)C1NN=C(C(=O)c2ccccc2)C1c1ccccc1 (stereo unspecified),35.1,-2.0,-1.8,9.3,-5.0,-22.0,x,x
O=C1Nc2ccc(NS(=O)(=O)c3cccs3)c3cccc1c23,96.3*,2.6,-3.3,16.1,-10.8,26.2,12.6,1.6
CCc1ccc2[nH]c(=O)c(CN(CCN3CCCC3)C(=O)NC3CCCCC3)cc2c1,-2.4,5.5,-1.2,7.0,-0.4,1.1,17.8,1.2
Cc1cc(C)cc(NC(=O)Cn2nnc(C(=O)NCc3cccs3)c2N)c1,25.3,-2.1,10.6,-57.6,3.6,-37.8,x,x
Cc1cc(C)n2c(=O)[nH]nc2c1,8.2,-1.0,-0.5,2.5,1.6,-6.6,x,x
Cc1ccc([C@H]2N[C@]3(CCCN(Cc4ccc(Br)cc4)C3=O)[C@H]3C(=O)N(C)C(=O)[C@@H]23)cc1,x,0.9,x,x,x,x,x,x
CNC1=C(N(C(C)=O)c2ccc(Br)cc2)C(=O)c2ccccc2C1=O,0.6,4.9,6.2,-30.2,1.8,9.0,x,x
COC(=O)c1ccc2cc(OC)cc([N+](=O)[O-])c2n1,22.1,0.8,-1.9,9.5,-2.2,8.5,x,x
SMILES,Arr AP2 block,DAGLB inh,OPRM1-OPRD1 ag,MOR-DOR inv ag,HTR5A ag ctr,HTR5A inv ag,Arr-AP2 CP1,GST-FITC bead
O=C(NC1CCCC1)c1cc2c(=O)n3ccccc3nc2s1,0.2,-0.2,-2.8,11.6,-0.7,1.8,x,x
Cc1cc(C(=O)Nc2cccc(S(=O)(=O)N3CCCC3)c2)c2ccccc2n1,3.4,-0.9,-3.6,14.2,-2.7,6.8,x,x
COc1ccc(C2Nc3ccccc3C(=O)N2NS(C)(=O)=O)cc1OC (stereo unspecified),71.2*,0.5,-0.9,4.6,6.6,14.9,-2.1,0.7
O=S1(=O)N=C(N(CCO)/N=C/c2ccccc2)c2ccccc21,60.3*,-0.2,1.0,-4.9,0.1,4.6,2.5,27.7
Cc1ccc(S(=O)(=O)N(C)C[C@@H]2OCc3cnnn3CCCC(=O)N([C@H](C)CO)C[C@@H]2C)cc1,x,-1.0,x,x,x,x,x,x
COc1ccc(C(=O)CNc2ccccc2CO)cc1,0.0,-0.6,-2.9,15.9,-0.4,1.1,x,x
O=[N+]([O-])c1ccc(CN2CC(N3CCN(CC4CC4)CC3)CS2(=O)=O)cc1 (stereo unspecified),x,0.2,x,x,x,x,x,x
Cc1ccccc1C(=O)Nc1c(C(=O)N(CCN(C)C)Cc2ccco2)oc2ccccc12,58.1*,-1.6,5.0,-25.1,-2.9,11.0,-6.5,1.6
COc1ccc(C(=O)N(C)Cc2ccc(C)o2)cc1OC1CCN(C(C)=O)CC1,61.1*,1.2,-1.9,10.0,-2.6,2.0,0.0,-5.4
COC(=O)c1cccc2c(C(=O)O)cc(-c3ccccc3)nc12,7.8,-2.6,-3.2,14.0,-1.4,5.2,x,x
COC(=O)c1nc2nc(C)cc(C(F)(F)F)n2n1,2.6,2.3,1.1,-6.4,2.6,-7.1,x,x
COc1cc(OC)c(C2SCCN2S(=O)(=O)c2ccc(F)cc2)cc1OC (stereo unspecified),4.6,-3.4,-0.7,3.9,-1.3,-36.4,x,x
Cc1cc(C)c(NC(=O)CC(=O)c2ccccc2)c(Cl)c1,-11.6,1.1,-2.9,13.2,1.7,-6.0,11.2,-5.2
Cc1cc(C(=O)COC(=O)c2ccc(O)cc2O)c(C)n1-c1ccccc1,4.5,-5.8,11.7,-46.6,9.3,12.2,x,x
Cn1c(=O)[nH]c(=O)c2c1nc(N1CCCCCC1)n2Cc1cccc2ccccc12,99.5*,3.8,-0.8,3.9,-5.9,14.3,1.6,-10.0
O=C(N/N=C/c1ccc(Cl)cc1)c1ccc2nc[nH]c2c1,x,2.2,x,x,x,x,x,x
